Measured values as given in ChEMBL document CHEMBL4152210, “Design, synthesis, anti-lung cancer activity, and chemosensitization of tumor-selective MCACs based on ROS-mediated JNK pathway activation and NF-κB pathway inhibition” (Eur J Med Chem, 2018).
pIC50: −log10 of the molar value. Calls of active or inactive are those of the source. No cut-off for these calls is given here.

Key:
A549 [1] = experiment: Induction of apoptosis in human A549 cells after 24 hrs by Annexin V-FITC/propidium iodide staining based flow cytometric analysis; format: functional, cell-based
How it was run: (§1)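 A549 treated 24 h at 1, 5 or 10 µM, with BMS345541 20 µM as control. Inhibitor arms pretreated 1 h with NAC (5 mM) or SP600125 (10 µM) before 10 µM. Cells harvested with EDTA-free trypsin, stained with FITC Annexin V and PI for 15 min at room temperature in the dark, analysed by flow cytometry.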

[2] = Selectivity index, ratio of IC50 for human HL7702 cells to IC50 for human A549 cells; format: toxicity
How it was run: (§2)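 Selectivity index taken as the logarithm of the ratio of the HL7702 IC50 to the cancer-line IC50. […] Not calculated when an IC50 was lacking.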

[3] = Selectivity index, ratio of IC50 for human HL7702 cells to IC50 for human NCI-H1975 cells; format: toxicity; how it was run: as §2
A549 [4] = experiment: Induction of apoptosis in human A549 cells assessed as increase in PARP level after 24 hrs by Western blot analysis; format: functional, cell-based
How it was run: (§3)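 A549 treated at 1, 5 or 10 µM, or with BMS345541 (20 µM), for 24 h. Cleaved PARP and Bax detected by western blot (10% SDS-PAGE, PVDF, 5% milk block, HRP secondary).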

A549 [5] = experiment: Chemosensitization activity in human A549 cells assessed as inhibition of clonogenic growth at 0.5 uM in presence of 0.25 uM cisplatin incubated for 2 days followed by replacement of growth media and measured after 8 days by crystal violet staining-based assay relative to control; format: functional
How it was run: (§4)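 A549 seeded at 1000 cells per well in 6-well plates, exposed to drug alone or combined with cisplatin or 5-Fu over a concentration series. Drug-containing medium replaced after 2 days. After a further 8 days, fixed with 1% methanol/1% formaldehyde and stained with 0.5% crystal violet. Percent inhibition at each concentration calculated relative to control.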

A549 [6] = experiment: Anticlonogenic activity against human A549 cells assessed as inhibition of clonogenic growth at 0.5 uM incubated for 2 days followed by replacement of growth media and measured after 8 days by crystal violet staining-based assay relative to control; format: functional; how it was run: as §4
[7] = biological target: T1, Inhibitor of nuclear factor kappa-B kinase subunit beta (Homo sapiens) (UniProt O14920); experiment: Inhibition of cisplatin-induced IKK-beta phosphorylation in human A549 cells at 1 to 10 uM preincubated for 1 hr followed by cisplatin addition and measured after 24 hrs by Western blot analysis; format: cell-based
T1 sequence (whole entry): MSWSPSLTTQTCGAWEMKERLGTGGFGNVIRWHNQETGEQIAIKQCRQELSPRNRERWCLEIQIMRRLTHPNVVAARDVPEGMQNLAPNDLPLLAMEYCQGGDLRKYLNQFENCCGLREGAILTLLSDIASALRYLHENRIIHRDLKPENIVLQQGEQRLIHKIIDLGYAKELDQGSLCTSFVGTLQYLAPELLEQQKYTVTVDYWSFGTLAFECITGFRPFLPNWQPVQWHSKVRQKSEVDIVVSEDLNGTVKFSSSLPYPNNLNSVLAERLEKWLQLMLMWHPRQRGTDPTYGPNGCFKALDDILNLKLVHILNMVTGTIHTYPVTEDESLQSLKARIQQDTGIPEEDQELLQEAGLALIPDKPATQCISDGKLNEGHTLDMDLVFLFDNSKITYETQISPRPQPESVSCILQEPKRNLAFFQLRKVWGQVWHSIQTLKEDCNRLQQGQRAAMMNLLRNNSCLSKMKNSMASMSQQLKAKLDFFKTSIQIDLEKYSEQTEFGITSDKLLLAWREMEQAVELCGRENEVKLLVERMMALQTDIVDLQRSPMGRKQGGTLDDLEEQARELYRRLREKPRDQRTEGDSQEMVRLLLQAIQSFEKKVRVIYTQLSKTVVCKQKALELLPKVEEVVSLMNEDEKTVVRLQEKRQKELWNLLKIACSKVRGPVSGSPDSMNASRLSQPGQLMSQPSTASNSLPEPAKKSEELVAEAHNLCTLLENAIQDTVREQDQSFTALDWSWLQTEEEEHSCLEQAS
How it was run: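 A549 pretreated 1 h at 1, 5 or 10 µM, or with BMS345541 (20 µM), then exposed to cisplatin (20/3 µM) for 24 h. p-IKKβ assessed by western blot.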

A549 [8] = experiment: Chemosensitization activity in human A549 cells assessed as inhibition of clonogenic growth at 0.25 uM in presence of 0.25 uM cisplatin incubated for 2 days followed by replacement of growth media and measured after 8 days by crystal violet staining-based assay relative to control; format: functional; how it was run: as §4
[9] = biological target: T2, NF-kappa-B inhibitor alpha (Homo sapiens) (UniProt P25963); experiment: Inhibition of TNF-alpha induced IkappaBalpha degradation in human A549 cells at 1 to 10 uM preincubated for 1 hr followed by TNF-alpha addition and measured after 15 mins by Western blot analysis; format: cell-based
T2 sequence (whole entry): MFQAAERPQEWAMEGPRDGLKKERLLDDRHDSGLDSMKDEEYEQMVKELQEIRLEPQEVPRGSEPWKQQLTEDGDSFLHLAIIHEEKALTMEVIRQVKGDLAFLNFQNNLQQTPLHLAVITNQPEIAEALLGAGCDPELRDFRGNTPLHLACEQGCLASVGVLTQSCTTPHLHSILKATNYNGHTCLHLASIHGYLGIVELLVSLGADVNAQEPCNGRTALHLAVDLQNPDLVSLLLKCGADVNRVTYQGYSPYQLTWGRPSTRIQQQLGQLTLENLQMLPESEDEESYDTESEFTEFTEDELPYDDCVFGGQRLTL
How it was run: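 A549 preincubated 1 h at 1, 5 or 10 µM, or with BMS345541 (20 µM), then stimulated with TNFα (1 ng/mL) for 15 min. NAC arm: 5 mM NAC for 1 h, then 10 µM for 1 h. IκBα detected by western blot, GAPDH as loading control.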

A549 [10] = experiment: Induction of apoptosis in human A549 cells at 10 uM preincubated with NAC for 1 hr followed by compound addition and measured after 24 hrs by Annexin V-FITC/propidium iodide staining based flow cytometric analysis; format: functional, cell-based; how it was run: as §1
A549 [11] = experiment: Cytotoxicity against human A549 cells assessed as reduction in cell viability after 72 hrs by MTT assay; format: functional, cell-based; settings: A549, 72 h
How it was run: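 Cells in RPMI 1640 with 10% heat-inactivated FBS and penicillin/streptomycin at 37 °C, 5% CO2. Seeded at 4000 per well, adhered overnight, then exposed to graded compound concentrations in triplicate wells for 72 h. MTT (5 mg/mL stock) added for 4 h, dissolved in DMSO, A490 read. IC50 is the concentration reducing viability by 50% versus untreated control.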

A549 [12] = experiment: Anticlonogenic activity against human A549 cells assessed as inhibition of clonogenic growth at 0.25 uM incubated for 2 days followed by replacement of growth media and measured after 8 days by crystal violet staining-based assay relative to control; format: functional; how it was run: as §4
A549 [13] = experiment: Induction of apoptosis in human A549 cells assessed as increase in caspase-3 level after 24 hrs by Western blot analysis; format: functional, cell-based
A549 [14] = experiment: Induction of apoptosis in human A549 cells assessed as increase in Bax level at 1 to 10 uM after 24 hrs by Western blot analysis; format: functional, cell-based; how it was run: as §3

In the case of `COc1cc(/C=C2\CN(C)C/C(=C\c3cc(OC)c(OC)c(OC)c3)C2=O)cc(OC)c1OC`, the Activity (A549 [1]) was “Dose-dependent effect”, the “log(RatioIC50)” value [2] was 1.19 and the “log(RatioIC50)” value [3] was 1.42. For the same compound, the Activity (A549 [4]) was “Dose-dependent effect”, the “inhibition (INH)” value (A549 [5]) was 59% and the inhibition at 0.5 µM (A549 [6]) was 18%. The inhibition [7] was “Active”, the inhibition at 0.25 µM (A549 [8]) was 51% and the inhibition [9] was “Active”. For the same compound, the Activity (A549 [10]) was “inactive”, the pIC50 (A549 [11]) was 5.77 and the inhibition at 0.25 µM (A549 [12]) was 2 to 11%. For the same compound, the Activity (A549 [13]) was “Dose-dependent effect” and the Activity (A549 [14]) was “Active”.
